For assay [1], the system named is Human alphaherpesvirus 2. In words: Antiviral activity against Human herpesvirus 2 strain 333 infected in African green monkey CV1 cells assessed as log reduction in viral titer at 100 uM. Format: functional, CV-1. An outline of the steps:
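Lab strain HSV-2 333 was grown and titrated either in CV-1 cells or in Vero cells. Virus was incubated with 100 μM EGCG for 60 min, then titrated as tenfold dilutions for 5 days at 37°C with CPE scoring. Reed-Muench TCID50 of treated versus control virus gave the titer decrease. Mean of three experiments.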

In assay [2] the test system is Human alphaherpesvirus 1. As to the kind of experiment: Antiviral activity against Human herpesvirus 1 F1 infected in African green monkey Vero cells assessed as log reduction in viral titer at 100 uM.

Regarding `O=C(O[C@@H]1Cc2c(O)cc(O)cc2O[C@@H]1c1ccc(O)c(O)c1)c1cc(O)c(O)c(O)c1` [EPICATECHIN GALLATE], the FC result in assay [1] is reported as “>=1”.
Regarding `O=C(O[C@@H]1Cc2c(O)cc(O)cc2O[C@H]1c1cc(O)c(O)c(O)c1)c1cc(O)c(O)c(O)c1` [GALLOCATECHIN GALLATE], the FC in assay [1] was found to be 4; in assay [2], 3.5.

The record behind these values is ChEMBL document CHEMBL1629542, “Epigallocatechin gallate inactivates clinical isolates of herpes simplex virus” (Antimicrob Agents Chemother, 2008).
